Assay results reported in ChEMBL document CHEMBL1132156, “Synthesis and structure-activity relationships of potential anticancer agents: alkylcarbamates of 3-(9-acridinylamino)-5-hydroxymethylaniline” (J Med Chem, 1999).

How the values were obtained:
Mus musculus [1] = assay: […] anticancer activity against B6D2F-1 mice bearing P388 leukemia measured by the average body weight(g) after day 1 at an intravenous dose of 15(mg/kg).
Mus musculus [2] = assay: […] anticancer activity against B6D2F-1 mice bearing P388 leukemia measured by the average survival time(day+/-SD) at an intravenous dose of 10(mg/kg)..; format: functional
Method in brief: (§1)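 Male B6D2F1 mice, 8 weeks old, 20–25 g. P388/0 ascites cells (0.2 mL, ascites:saline 1.10) were implanted iv on day 0, and the tumor grew in the liver. Drug was given iv by tail vein on days 1, 3, 5, 7 and 9 (Q2Dx5), with 4–5 mice per group. Survival time was scored as 8 a.m. (0.0), 1 p.m. (0.25) or 5 p.m. (0.5) deaths. %ILS was averaged against untreated controls, and toxic deaths were counted.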

Mus musculus [3] = assay: […] anticancer activity against B6D2F-1 mice bearing P388 leukemia measured by the Average tumor vol after day 10 at an intravenous dose of 7(mg/kg).; format: functional
Mus musculus [4] = assay: […] anticancer activity against B6D2F-1 mice bearing Sarcoma 180 measured by the Average tumor vol after day 7 at an intravenous dose of 5(mg/kg).
Mus musculus [5] = assay: […] anticancer activity against 5 B6D2F-1 mice bearing P388 leukemia measured by the toxicity death at an intravenous dose of 10(mg/kg)..; format: organism-based; details: in vivo
Method in brief: as §1

Mus musculus [6] = assay: […] anticancer activity against B6D2F-1 mice bearing P388 leukemia measured by the average weight change(g) after day 7 at an intravenous dose of 15(mg/kg).; format: functional
Method in brief: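 Male B6D2F1 mice (8 weeks old, 20–25 g) were implanted iv on day 0 with P388/0 ascites cells (0.2 mL; ascites:saline 1.10), which grew in the liver. Drug was given iv via the tail vein, Q2Dx5, on days 1, 3, 5, 7 and 9. Groups had 4–5 mice. Day 1 value is mean body weight; later days are weight change.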

Mus musculus [7] = assay: […] anticancer activity against B6D2F-1 mice bearing Lewis Lung Carcinoma measured by the average weight change(g) after day 14 at an intraperitoneal dose of 6(mg/kg).; format: functional
Method in brief: (§2)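 Male B6D2F1 mice (8 weeks old, 20–25 g) received 4×10^6 Lewis lung carcinoma cells sc on day -2. Dosing was ip, QDx5, starting on day 1. Groups were 4 control mice and 3 mice per dose. Tumor size and average body-weight change were evaluated on days 7, 10 and 14. Tumor volume is expressed as the treated/control ratio.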

Mus musculus [8] = assay: […] anticancer activity against B6D2F-1 mice bearing P388 leukemia measured by the increase in lifespan(%) at an intravenous dose of 15(mg/kg).; format: functional
Method in brief: as §1

Mus musculus [9] = assay: […] anticancer activity against B6D2F-1 mice bearing Sarcoma 180 measured by the average weight change(g) after day 7 at an intraperitoneal dose of 5(mg/kg).; format: functional
Method in brief: (§3)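 Male B6D2F1 mice (8 weeks old, 20–25 g) were inoculated sc with 3×10^6 Sarcoma 180 cells on day 0. Dosing was ip, QDx5, starting on day 1. Groups were 4 control mice and 2 mice per dose. Average body weight change (g) and treated/control tumor volume were evaluated on days 7, 10 and 14.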

HL-60 = assay: In vitro inhibition of human leukemic HL-60 cell growth in culture; format: functional, cell-based
Method in brief: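 HL-60 cells were seeded at 5×10^4 cells/mL in RPMI 1640 with 10% heat-inactivated FBS, penicillin and streptomycin, at 37 °C in 5% CO2. Cells were exposed for 72 h to six or seven drug concentrations, run in duplicate. Viability was read by XTT-tetrazolium microculture absorbance, and IC50 was derived from median-effect plot analysis.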

Mus musculus [10] = assay: […] anticancer activity against B6D2F-1 mice bearing Sarcoma 180 measured by the average weight change(g) after day 10 at an intraperitoneal dose of 7(mg/kg).; format: functional
Method in brief: as §3

Mus musculus [11] = assay: […] anticancer activity against B6D2F-1 mice bearing Lewis Lung Carcinoma measured by the Average tumor vol after day 7 at an intraperitoneal dose of 6(mg/kg).; format: functional
Method in brief: as §2

Mus musculus [12] = assay: […] anticancer activity against B6D2F-1 mice bearing P388 leukemia measured by the increase in lifespan(%) at an intravenous dose of 10(mg/kg)..; format: functional
Method in brief: as §1

Mus musculus [13] = assay: […] anticancer activity against B6D2F-1 mice bearing Lewis Lung Carcinoma measured by the Average tumor vol after day 14 at an intraperitoneal dose of 6(mg/kg).; format: functional
Method in brief: as §2

Mus musculus [14] = assay: […] anticancer activity against B6D2F-1 mice bearing Sarcoma 180 measured by the Average tumor vol after day 14 at an intravenous dose of 5(mg/kg).
Mus musculus [15] = assay: […] anticancer activity against B6D2F-1 mice bearing Sarcoma 180 measured by the average weight change(g) after day 7 at an intraperitoneal dose of 3(mg/kg).; format: functional
Method in brief: as §3

Mus musculus [16] = assay: […] anticancer activity against B6D2F-1 mice bearing Sarcoma 180 measured by the average weight change(g) after day 10 at an intraperitoneal dose of 5(mg/kg).; format: functional
Method in brief: as §3

Work on `CCOC(=O)Nc1cc(CO)cc(Nc2c3ccccc3nc3ccccc23)c1` yielded a Body weight (Mus musculus [1]) of 23 g, an Average survival (Mus musculus [2]) of 18.4 days and an Average tumor volume (Mus musculus [3]) of under 0.01. The Average tumor volume (Mus musculus [4]) was 0.06, the Toxicity related death (Mus musculus [5]) was 0 and the Average weight change (Mus musculus [6]) was -1.6 g. It also gave an Average weight change (Mus musculus [7]) of -0.5 g, an Increase in life-span (Mus musculus [8]) of 106% and an Average weight change (Mus musculus [9]) of -2.6 g. It also gave an IC50 (HL-60) of 4.4 nM, an Average weight change (Mus musculus [10]) of -0.1 g and an Average tumor volume (Mus musculus [11]) of 0.44. It also gave an Increase in life-span (Mus musculus [12]) of 188%, an Average tumor volume (Mus musculus [13]) of 0.52 and an Average tumor volume (Mus musculus [14]) of 0.8. For the same molecule, the Average weight change (Mus musculus [15]) was -2 g and the Average weight change (Mus musculus [16]) was 1 g.
